# According to publication PMC6146057 (ACS chemical neuroscience, 2018):
# Residue numbers refer to the chain shown, from its start. Like-named read-outs stand apart in the source and are kept apart here.
# Key:
# rat M1 = target: T1, rat M1 (Rattus norvegicus, UniProt P08482); conditions: reported M1 PAMs with adverse effect liability; cited from earlier work
# T1 sequence (P08482 1-460): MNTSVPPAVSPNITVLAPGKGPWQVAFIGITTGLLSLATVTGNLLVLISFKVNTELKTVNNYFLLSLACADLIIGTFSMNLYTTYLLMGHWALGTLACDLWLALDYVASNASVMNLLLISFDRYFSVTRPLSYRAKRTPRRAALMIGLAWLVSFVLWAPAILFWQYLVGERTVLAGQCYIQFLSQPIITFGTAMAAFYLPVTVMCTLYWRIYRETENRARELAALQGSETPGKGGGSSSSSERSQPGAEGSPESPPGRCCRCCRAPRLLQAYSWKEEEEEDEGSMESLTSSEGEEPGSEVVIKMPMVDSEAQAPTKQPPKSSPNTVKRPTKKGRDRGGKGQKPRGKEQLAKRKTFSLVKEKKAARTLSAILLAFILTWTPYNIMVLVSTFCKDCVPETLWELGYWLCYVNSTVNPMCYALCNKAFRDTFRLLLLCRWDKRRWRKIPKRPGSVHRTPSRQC
# mice = conditions: cited from earlier work
# [1] = system: layer V medial prefrontal cortex fEPSPs; conditions: cited from earlier work
# rats [2] = conditions: cited from earlier work
# rats [3] = assay: Contextual fear conditioning, risperidone-induced deficit; type: in vivo, rat; conditions: 3 mg/kg i.p. alone
# [4] = system: layer V medial prefrontal cortex fEPSPs; assay: Extracellular field electrophysiology in layer V prelimbic mPFC slices; design: species or system mouse
# Summary of the method: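 Coronal prelimbic slices (400 μm) recovered in NMDG-HEPES solution (pH 7.3) for 8–10 min at 32 °C, then were perfused with ACSF at 2 mL/min and 30–32 °C. Layer V fEPSPs were evoked from layers II–III (200 μs, 0.05 Hz) or optically in ChR2-injected mice. Compound alone was bath-applied for 20 min. Alternatively, 10 μM compound was applied for 10 min, then with 3 μM OxoM for 10 min. Slope was measured 46–50 min after washout.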
# M1 [5] = target: T2, M1 (Homo sapiens, UniProt P11229); assay: M1 PAM potency at increasing ACh concentration; type: cell-based; conditions: read-out: M1 PAM potency
# T2 sequence (P11229 1-460): T1 sequence (P08482 1-460) with V5A, S254T, S309P, K320R, G337A, V413I
# M1 [6] = target: T2, M1; conditions: cited from earlier work
structure (smiles),measurement,setting,value
Cc1ccc(Cc2cc3c(=O)n([C@H]4CCCC[C@@H]4O)cnc3c3ccccc23)cn1 [compound 2],Displacement of [3H]-NMS,rat M1,weak to significant displacement
same,"Behavioral convulsions, Racine scale","mice; mice, develop rapidly and lasted 3 h",4/5
same,Agonist activity in the mouse PFC,[1],have agonist activity
same,Efficacy in rat novel object recognition (NOR) model,rats [2],failed to show efficacy
"Cc1nc2n(c(=O)c1CCN1CCC(c3noc4cc(F)ccc34)CC1)CCCC2 [risperidone, reference compound]",Effect on acquisition of contextual fear conditioning,rats [3],deficits in acquisition of contextual fear conditioning
COc1ccc(Cn2cc(C(=O)O)c(=O)c3ccccc32)cc1 [compound 1],Displacement of [3H]-NMS,rat M1,weak to significant displacement
"C[N+](C)(C)CCOC(N)=O [carbachol, reference compound]","LTD of layer V fEPSPs, agonist alone","[4]; 10 μM, electrically evoked",does not induce a significant long-term depression
Cc1cc2c(cc1Cc1ccc(-c3cocn3)cc1)C(=O)N([C@H]1CCOC[C@@H]1O)C2 [PF-06827443],EC50,M1 [5]; ACh concentration increased to EC70,7 ± 1 nM
same,EC50,M1 [5]; very low level of ACh (~EC9),40 ± 6 nM
same,Displacement of [3H]-NMS,rat M1,weak to significant displacement
same,Seizures in mice,mice; mice,induced seizures in mice
same,Agonist activity in the mouse PFC,[1],have agonist activity
"C[N+](C)(C)CC#CCN1CCCC1=O [oxotremorine-M, reference compound]","LTD of layer V fEPSPs, agonist alone","[4]; 3 μM, optical stimulation of ventral hippocampal afferents",does not induce a significant LTD
Cn1cc(-c2ccc(Cn3cc(C(=O)N[C@H]4CCCC[C@@H]4O)c4c(F)cc(F)cc43)cn2)cn1 [VU6004256],Behavioral convulsions and cholinergic AEs,mice; rodents,devoid of behavioral convulsions and cholinergic AEs
Cn1cc(-c2ccc(CN3Cc4ncccc4C3=O)c(F)c2)cn1 [VU0453595],potency at M1,M1 [6],low micromolar range
